In ChEMBL document CHEMBL4627246, “Pyroglutamide-Based P2X7 Receptor Antagonists Targeting Inflammatory Bowel Disease” (J Med Chem, 2020):
Active and inactive are the calls of the source. The calls are words filed in the database; no cut-off is given here.

Experiments:
[1] = molecular target: T1, P2X purinoceptor 7 (Homo sapiens) (UniProt Q99572); test: Antagonist activity at P2X7 receptor in human THP-1 cells assessed as inhibition of LPS and BzATP-induced IL-1beta production at 10^-6 mol/L pretreated with compound followed by LPS/BzATP addition and measured after 2 to 6 hrs by ELISA; format: cell-based; details: TDE = time-dependent effect
T1 sequence (whole entry): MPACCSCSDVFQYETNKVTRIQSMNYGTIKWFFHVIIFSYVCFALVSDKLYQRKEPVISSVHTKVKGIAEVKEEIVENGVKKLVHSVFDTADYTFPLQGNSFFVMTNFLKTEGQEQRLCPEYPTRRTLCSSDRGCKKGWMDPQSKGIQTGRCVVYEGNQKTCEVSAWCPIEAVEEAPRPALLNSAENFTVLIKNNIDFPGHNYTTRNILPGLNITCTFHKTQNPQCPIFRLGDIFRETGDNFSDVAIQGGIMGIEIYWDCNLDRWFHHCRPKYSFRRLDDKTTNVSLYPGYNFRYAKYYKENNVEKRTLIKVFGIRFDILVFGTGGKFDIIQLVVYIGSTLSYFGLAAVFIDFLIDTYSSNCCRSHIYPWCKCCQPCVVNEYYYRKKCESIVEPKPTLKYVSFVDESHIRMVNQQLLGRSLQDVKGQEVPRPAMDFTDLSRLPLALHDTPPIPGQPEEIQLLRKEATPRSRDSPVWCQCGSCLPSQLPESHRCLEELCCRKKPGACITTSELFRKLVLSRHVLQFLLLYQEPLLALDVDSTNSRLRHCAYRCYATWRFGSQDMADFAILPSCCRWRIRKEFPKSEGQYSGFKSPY
How it was run: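 PMA (100nM)-differentiated THP-1 macrophages (RPMI 1640, 10% FCS), 10^6 cells, pretreated with antagonist at […], then challenged with LPS 10 μmol/L and BzATP 70 μmol/L at 37 °C, 5% CO2; IL1β measured by ELISA, including the 6 h point; mean ± SD, P<0.05 significant.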

[2] = Drug metabolism in mouse measured after 40 mins; format: ADME; details: read-out: Drug metabolism
[3] = molecular target: T1, P2X purinoceptor 7 (Homo sapiens); test: Inhibition of human P2X7 expressed in human HEK293 cells assessed as reduction in BzATP-stimulated TO-PRO-3 incorporation at 10 uM preincubated with compound and TO-PRO-3 for 15 mins prior to BzATP addition and measured after 1 hr by Fluo-3AM dye based flow cytometry relative to control; format: cell-based
How it was run: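 HEK-293 cells overexpressing human P2RX7 loaded with Fluo-3 AM, then incubated with TO-PRO-3 (large pore uptake) and propidium iodide (viability) plus compound (10⁻⁵ M single point) for 15 min before BzATP 100 µM. After 1 h, flow cytometry; percentage of Fluo-3/TO-PRO-3 double-positive cells calculated. Mean of n ≥ 2 with positive control.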

[4] = system: HEK293; test: Cytotoxicity against human HEK293 cells assessed as reduction in cell viability at 10^-5 mol/L incubated for 72 hrs; format: cell-based; details: hek293, 72 h, 10 µM
How it was run: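 Wild-type and P2RX7-transfected HEK293 cells exposed to compound for 72 hours; viability compared against untreated control.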

[5] = molecular target: T2, P2X purinoceptor 7 (Homo sapiens, UniProt Q99572); test: Displacement of [3H]-A804598 from human P2X7 expressed in human HEK293 cell membrane incubated for 1 hr by microplate scintillation counting method; format: cell membranes
T2 sequence (Q99572 whole entry): T1 sequence (whole entry)

[6] = molecular target: T3, P2X purinoceptor 1 (Homo sapiens) (UniProt P51575); test: Antagonist activity at P2X1 receptor in human platelet assessed as inhibition of thrombin-induced platelet aggregation at 10 '-5 to 10^-6 mol/L pretreated with compound and LPS/BzATP for 10 mins followed by thrombin addition and measured for 8 mins by aggregometry analysis; format: cell-based
T3 sequence (whole entry): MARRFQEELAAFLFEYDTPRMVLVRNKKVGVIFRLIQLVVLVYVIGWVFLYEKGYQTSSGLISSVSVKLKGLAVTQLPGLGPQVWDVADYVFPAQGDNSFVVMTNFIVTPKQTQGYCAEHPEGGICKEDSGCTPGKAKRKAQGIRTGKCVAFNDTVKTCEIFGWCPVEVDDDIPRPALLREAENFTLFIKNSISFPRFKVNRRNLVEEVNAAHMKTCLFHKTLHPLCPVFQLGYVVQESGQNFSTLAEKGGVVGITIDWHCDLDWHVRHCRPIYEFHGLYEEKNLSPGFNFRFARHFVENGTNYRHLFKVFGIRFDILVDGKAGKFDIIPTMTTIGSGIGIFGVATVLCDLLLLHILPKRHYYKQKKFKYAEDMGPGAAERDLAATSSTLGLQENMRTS

[7] = Metabolic stability in human liver microsomes assessed as half life at 0.2 mg/ml incubated for 60 mins by UPLC/MS-MS analysis; format: ADME, Microsome
[8] = molecular target: T1, P2X purinoceptor 7 (Homo sapiens); test: Antagonist activity at P2X7R in human THP1 cells assessed as inhibition of LPS and BzATP-induced cell death at 10^-6 mol/L pretreated with compound followed by LPS/BzATP addition and measured after 4 hrs by sytox green dye based flow cytometry; details: THP-1
[9] = Solubility of compound in saline at 1mg/ml; format: physicochemical; details: buffer
[10] = molecular target: T1, P2X purinoceptor 7 (Homo sapiens); test: Antagonist activity at P2X7 receptor in human THP-1 cells assessed as inhibition of LPS and BzATP-induced IL-1beta production at 10^-5 mol/L pretreated with compound followed by LPS/BzATP addition and measured after 2 to 6 hrs by ELISA; format: cell-based
How it was run: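 THP-1 monocytes grown in RPMI 1640 + 10% FCS, differentiated to macrophages with PMA (100nM); 10^6 cells pretreated with antagonist at 10^-5 mol/L, then exposed to LPS 10 μmol/L plus BzATP 70 μmol/L at 37 °C, 5% CO2; IL1β quantified by ELISA in samples at 2, 4 and 6 h; mean ± SD, significance P<0.05.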

[11] = Metabolic stability in human hepatocytes; format: ADME, cell-based, Hepatocyte
[12] = molecular target: T1, P2X purinoceptor 7 (Homo sapiens); test: Antagonist activity at P2X7R in human THP1 cells assessed as inhibition of LPS and BzATP-induced mature form of IL-1beta expression in whole cell extract at 10^-6 mol/L pretreated with compound followed by LPS/BzATP addition and measured after 2 to 6 hrs by Western blot analysis; format: cell-based; details: THP-1
[13] = Metabolic stability in human liver microsomes assessed as intrinsic clearance at 0.2 mg/ml incubated for 60 mins by UPLC/MS-MS analysis; format: ADME, Microsome; details: read-out: CLH
[14] = molecular target: T1, P2X purinoceptor 7 (Homo sapiens); test: Antagonist activity at P2X7R in human THP1 cells assessed as inhibition of LPS and BzATP-induced cell death at 10^-6 mol/L pretreated with compound followed by LPS/BzATP addition and measured after 6 hrs by sytox green dye based flow cytometry; details: THP-1
[15] = molecular target: T1, P2X purinoceptor 7 (Homo sapiens); test: Antagonist activity at P2X7R in human THP1 cells assessed as inhibition of LPS and BzATP-induced ROS production at 10^-5 mol/L pretreated with compound followed by LPS/BzATP addition and measured up to 5 hrs by kinetic chemiluminescence based fluorometric analysis; format: cell-based; details: THP-1
How it was run: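 PMA-differentiated THP-1 macrophages (10^5 cells) in RPMI 1640 + 10% FBS pretreated with antagonist at 10^-5 mol/L, then LPS 10 μmol/L plus BzATP 70 μmol/L at 37 °C, 5% CO2; horseradish peroxidase (50 μg/mL) and luminol (50 μM) mixture added, chemiluminescence read on a fluorometer; cell-free H2O2 serves as positive control.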

In the case of `O=C(NCc1ccc(Cl)cc1Cl)[C@@H]1CCC(=O)N1c1ccsc1`, the inhibition [1] is reported as “Tde”, the metabolised at 40 min [2] is reported as 99.9% and the inhibition [3] is reported as 78%. For the same compound, the Activity [4] was “Non-Toxic”, the IC50 [5] was 1250 nM and the Ki [5] was 256 nM. The Activity [6] was “inactive”, the half-life [7] was 2.5 min and the inhibition [8] was “Active”. The solubility [9] was “Insoluble”, the inhibition [10] was “Active” and the Stability [11] was “Unstable”. For the same compound, the inhibition [12] was “Active”, the microsomal CLint [13] was 762 µL/min/mg and the inhibition [14] was “inactive”. For the same compound, the inhibition [15] was “Active”.
